# Results reported in ChEMBL document CHEMBL1136530, “Synthesis, stereochemical assignment and biological activity of a novel series of C-4" modified aza-macrolides” (2003).
# Assays:
# Type in all cases: functional
# Pasteurella multocida = experiment: Minimum inhibitory concentration against Pasteurella multocida
# Procedure, shortened: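 P. multocida strain 59A0067 (turkey origin), grown overnight on BHI plates; colonies in saline at OD625 0.09 (0.5 McFarland), diluted 1:100 in BHI broth. Two-fold serial dilutions in BHI microdilution, about 5×10⁵ cfu/mL final, 37 °C for 18 h. MIC is the lowest concentration with A600 ≤ 0.025.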
# Mus musculus = experiment: In vivo effective dose against Pasteurella multocida infection in mouse
# Procedure, shortened: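 Mice infected with P. multocida serotype 5A. Subcutaneous dosing 0.5 h post-infection at 5 to 80 mg/kg. ED50 calculated from the number of mice surviving four days after infection.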
# Escherichia coli = experiment: Minimum inhibitory concentration against Escherichia coli
Structure (SMILES),MIC (Pasteurella multocida) [µg/mL],MIC (Escherichia coli) [µg/mL],ED50 (Mus musculus) [mg/kg]
CC[C@H]1OC(=O)[C@H](C)[C@@H](O[C@H]2C[C@@](C)(OC)[C@@](O)(C#CCN(C)C)[C@H](C)O2)[C@H](C)[C@@H](O[C@@H]2O[C@H](C)C[C@H](N(C)C)[C@H]2O)[C@](C)(O)C[C@@H](C)CN[C@H](C)[C@@H](O)[C@]1(C)O,0.2,1.56,22
CCCC[C@@]1(O)[C@H](C)O[C@@H](O[C@H]2[C@H](C)[C@@H](O[C@@H]3O[C@H](C)C[C@H](N(C)C)[C@H]3O)[C@](C)(O)C[C@@H](C)CN[C@H](C)[C@@H](O)[C@](C)(O)[C@@H](CC)OC(=O)[C@@H]2C)C[C@@]1(C)OC,0.78,12.5,
CC[C@H]1OC(=O)CC(O)[C@H](C)[C@@H](OC2O[C@H](C)[C@@H](O)[C@H](N(C)C)[C@H]2O)[C@@H](CCN2C[C@H](C)C[C@H](C)C2)CC(C)C(=O)/C=C/C(C)=C/[C@@H]1CO[C@@H]1O[C@H](C)[C@@H](O)[C@@H](OC)[C@H]1OC (stereo partly drawn),0.78,50,
CC[C@H]1OC(=O)[C@H](C)[C@@H](O[C@H]2C[C@@](C)(OC)[C@@](O)(C#CCOC)[C@H](C)O2)[C@H](C)[C@@H](O[C@@H]2O[C@H](C)C[C@H](N(C)C)[C@H]2O)[C@](C)(O)C[C@@H](C)CN[C@H](C)[C@@H](O)[C@]1(C)O,0.2,3.13,20
CC[C@H]1OC(=O)[C@H](C)[C@@H](O[C@H]2C[C@@](C)(OC)[C@@](O)(CCCOC)[C@H](C)O2)[C@H](C)[C@@H](O[C@@H]2O[C@H](C)C[C@H](N(C)C)[C@H]2O)[C@](C)(O)C[C@@H](C)CN[C@H](C)[C@@H](O)[C@]1(C)O,0.2,0.78,49
CC[C@H]1OC(=O)[C@H](C)[C@@H](O[C@H]2C[C@@](C)(OC)[C@@](O)(c3cc4ccccc4n3C)[C@H](C)O2)[C@H](C)[C@@H](O[C@@H]2O[C@H](C)C[C@H](N(C)C)[C@H]2O)[C@](C)(O)C[C@@H](C)CN(C)[C@H](C)[C@@H](O)[C@]1(C)O,0.39,6.25,> 40

# More lines, main results first:
MIC (Pasteurella multocida) [µg/mL],MIC (Escherichia coli) [µg/mL],Structure (SMILES),ED50 (Mus musculus) [mg/kg]
0.2,1.56,CCC[C@@]1(O)[C@H](C)O[C@@H](O[C@H]2[C@H](C)[C@@H](O[C@@H]3O[C@H](C)C[C@H](N(C)C)[C@H]3O)[C@](C)(O)C[C@@H](C)CN[C@H](C)[C@@H](O)[C@](C)(O)[C@@H](CC)OC(=O)[C@@H]2C)C[C@@]1(C)OC,81
0.1,1.56,CC[C@H]1OC(=O)[C@H](C)[C@@H](O[C@H]2C[C@@](C)(OC)[C@@](O)(CCCOC)[C@H](C)O2)[C@H](C)[C@@H](O[C@@H]2O[C@H](C)C[C@H](N(C)C)[C@H]2O)[C@](C)(O)C[C@@H](C)CN(C)[C@H](C)[C@@H](O)[C@]1(C)O,> 80
< 0.1,3.13,C#C[C@@]1(O)[C@H](C)O[C@@H](O[C@H]2[C@H](C)[C@@H](O[C@@H]3O[C@H](C)C[C@H](N(C)C)[C@H]3O)[C@](C)(O)C[C@@H](C)CN[C@H](C)[C@@H](O)[C@](C)(O)[C@@H](CC)OC(=O)[C@@H]2C)C[C@@]1(C)OC,24
0.1,3.13,CC[C@H]1OC(=O)[C@H](C)[C@@H](O[C@H]2C[C@@](C)(OC)[C@]3(CO3)[C@H](C)O2)[C@H](C)[C@@H](O[C@@H]2O[C@H](C)C[C@H](N(C)C)[C@H]2O)[C@](C)(O)C[C@@H](C)CN[C@H](C)[C@@H](O)[C@]1(C)O,
0.2,3.13,CC[C@H]1OC(=O)[C@H](C)[C@@H](O[C@H]2C[C@@](C)(OC)[C@@](O)(c3cc4ccccc4n3C)[C@H](C)O2)[C@H](C)[C@@H](O[C@@H]2O[C@H](C)C[C@H](N(C)C)[C@H]2O)[C@](C)(O)C[C@@H](C)CN[C@H](C)[C@@H](O)[C@]1(C)O,> 40
0.39,6.25,CC[C@H]1OC(=O)[C@H](C)[C@@H](O[C@H]2C[C@@](C)(OC)[C@@](O)(CCO)[C@H](C)O2)[C@H](C)[C@@H](O[C@@H]2O[C@H](C)C[C@H](N(C)C)[C@H]2O)[C@](C)(O)C[C@@H](C)CN[C@H](C)[C@@H](O)[C@]1(C)O,
0.2,1.56,CC[C@H]1OC(=O)[C@H](C)[C@@H](O[C@H]2C[C@@](C)(OC)[C@@](O)(c3ccco3)[C@H](C)O2)[C@H](C)[C@@H](O[C@@H]2O[C@H](C)C[C@H](N(C)C)[C@H]2O)[C@](C)(O)C[C@@H](C)CN[C@H](C)[C@@H](O)[C@]1(C)O,72
0.78,3.13,CC[C@H]1OC(=O)[C@H](C)[C@@H](O[C@H]2C[C@@](C)(OC)[C@@](O)(c3ccccn3)[C@H](C)O2)[C@H](C)[C@@H](O[C@@H]2O[C@H](C)C[C@H](N(C)C)[C@H]2O)[C@](C)(O)C[C@@H](C)CN[C@H](C)[C@@H](O)[C@]1(C)O,> 40
